Data as given in article PMC5161045 (Journal of Antimicrobial Chemotherapy, 2016).
Converted amounts (≈) assume the structure as drawn. Ends that are not written are not given here.

What was measured:
[1] = test system: S. aureus DA29680 (cycled with LL-37); experiment: MIC of antibiotics by Etest; type: cell-based; details: Staphylococcus aureus
Method in brief: (§1)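 Strains were grown overnight with shaking at 37°C in Mueller–Hinton II broth and diluted to ∼10⁸ cfu/mL in the same broth. They were swabbed onto Mueller–Hinton II agar, an antibiotic Etest strip was applied, and plates were incubated at 37°C for 18–20 h. MIC is the lowest concentration with no visible growth, taken as the consensus of ≥2 independent determinations. Increases over WT were graded 2–5-fold or >5-fold, and EUCAST v5.0 breakpoints were used.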

[2] = test system: S. aureus DA29677 (cycled with LL-37); experiment: MIC of antibiotics by Etest; type: cell-based; details: Staphylococcus aureus
Method in brief: as §1

[3] = test system: S. aureus DA30557 (cycled with WGH); experiment: MIC of antibiotics by Etest; type: cell-based, Staphylococcus aureus; details: for MIC: Staphylococcus aureus
Method in brief: as §1

[4] = test system: S. aureus DA36424 (cycled with LL-37 and WGH); experiment: MIC of antibiotics by Etest; type: cell-based; details: Staphylococcus aureus
Method in brief: as §1

[5] = test system: S. aureus DA30559 (cycled with WGH); experiment: MIC of antibiotics by Etest; type: cell-based; details: Staphylococcus aureus
Method in brief: as §1

S. aureus DA28823 (WT) = experiment: MIC of antibiotics by Etest; type: cell-based; details: Staphylococcus aureus
Method in brief: as §1

[6] = test system: S. aureus DA37296 (cycled with PR-39); experiment: MIC of antibiotics by Etest; type: cell-based; details: Staphylococcus aureus
Method in brief: as §1

[7] = test system: S. aureus DA30560 (cycled with no peptide); experiment: MIC of antibiotics by Etest; type: cell-based; details: Staphylococcus aureus
Method in brief: as §1

[8] = test system: S. aureus DA35920 (cycled with PR-39); experiment: MIC of antibiotics by Etest; type: cell-based; details: Staphylococcus aureus
Method in brief: as §1

[9] = test system: seven AMP-resistant S. aureus mutants; experiment: MIC of antibiotics by Etest, summary over mutants; type: cell-based, Staphylococcus aureus; details: Mueller–Hinton medium; for number of AMP-resistant mutants with reduced/diminished susceptibility: of seven mutants
Method in brief: as §1

Solubility limit in MIEM = type: physicochemical; details: in MIEM (mammalian ionic environment medium, without NaCl, pH 7.4)
S. aureus DA36424 = experiment: Bacterial cell survival assay with human defensins; type: cell-based, Staphylococcus aureus; details: strain DA36424; 10 μM peptide, NaPB pH 7.4, exponential phase cells, 37°C, 2 h
S. aureus DA29677 = experiment: Bacterial cell survival assay with human defensins; type: cell-based, Staphylococcus aureus; details: strain DA29677, NaPB pH 7.4, exponential phase cells, 37°C, 2 h
Method in brief: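 Exponential-phase cells: overnight TSB culture diluted 1:100 in pre-warmed TSB, shaken 2 h at 37°C, washed once and resuspended in 10 mM sodium phosphate pH 7.4. Diluted to 0.69−4.7 × 10⁴ cfu/mL and exposed to hBD3 at 1 μM or other β-defensins at 10 μM, shaking in a sealed humidified container at 37°C for 2 h. Cells were plated on TSA for cfu. % survival = cfu with peptide/cfu without peptide × 100. Detection limit 1% survival. Mean ± SEM of ≥3 independent determinations.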

| MIC [1] | MIC [2] | MIC [3] | MIC [4] | MIC [5] | MIC [6] | MIC [8] | solubility limit (Solubility limit in MIEM) | Compound | MIC (S. aureus DA28823 (WT)) | MIC [7] | number of AMP-resistant mutants with reduced/diminished susceptibility [9] | increase in MIC ([3]; strain DA30557 (passaged with WGH), relative to WT, Etest) | susceptibility of all seven AMP-resistant mutants relative to WT (in words) [9] | bacterial survival after defensin exposure, relative to WT (in words) (S. aureus DA36424) | resistance to human β-defensin, relative to WT (in words) (S. aureus DA29677; 10 μM peptide) | resistance to human β-defensin, relative to WT (in words) (S. aureus DA29677; 1 μM peptide) |
| --- | --- | --- | --- | --- | --- | --- | --- | --- | --- | --- | --- | --- | --- | --- | --- | --- |
| 0.25 µg/mL | 0.19 µg/mL | 0.38 µg/mL | 0.38 µg/mL | 0.38 µg/mL | 0.25 µg/mL | 0.19 µg/mL | – | CCO/N=C(\C(=O)N[C@@H]1C(=O)N2C(C(=O)[O-])=C(Sc3nc(-c4cc[n+](C)cc4)cs3)CS[C@H]12)c1nsc(N)n1 [CFT, ceftaroline] | 0.25 µg/mL | 0.25 µg/mL | – | – | – | – | – | – |
| 4 µg/mL | 6 µg/mL | 4 µg/mL | 4 µg/mL | 4 µg/mL | 6 µg/mL | 3 µg/mL | – | O=C(N[C@H](CO)[C@H](O)c1ccc([N+](=O)[O-])cc1)C(Cl)Cl [CHL, chloramphenicol] | 4 µg/mL | 4 µg/mL | – | – | – | – | – | – |
| 0.094 µg/mL | 0.047 µg/mL | 0.064 µg/mL | 0.125 µg/mL | 0.064 µg/mL | 0.125 µg/mL | 0.094 µg/mL | – | CCC[C@@H]1C[C@@H](C(=O)N[C@@H]([C@H]2O[C@H](SC)[C@H](O)[C@@H](O)[C@H]2O)[C@H](C)Cl)N(C)C1 [CLI, clindamycin] | 0.094 µg/mL | 0.094 µg/mL | – | – | – | – | – | – |
| 0.094 µg/mL | 0.125 µg/mL | 0.094 µg/mL | 0.25 µg/mL | 0.125 µg/mL | 0.125 µg/mL | 0.094 µg/mL | – | C[C@H]1c2cccc(O)c2C(=O)C2=C(O)[C@]3(O)C(=O)C(C(N)=O)=C(O)[C@@H](N(C)C)[C@@H]3[C@@H](O)[C@@H]21 [DOX, doxycycline] | – | – | – | – | – | – | – | – |
| – | – | – | – | – | – | – | ~550 µg/mL (≈ 122 µM) | CC[C@H](C)[C@H](NC(=O)[C@H](CCCCN)NC(=O)[C@H](CCC(=O)O)NC(=O)[C@H](CCCCN)NC(=O)[C@H](CO)NC(=O)[C@H](CCCCN)NC(=O)[C@H](CCCNC(=N)N)NC(=O)[C@H](Cc1ccccc1)NC(=O)[C@H](Cc1ccccc1)NC(=O)[C@H](CC(=O)O)NC(=O)CNC(=O)[C@H](CC(C)C)NC(=O)[C@@H](N)CC(C)C)C(=O)NCC(=O)N[C@@H](CCCCN)C(=O)N[C@@H](CCC(=O)O)C(=O)N[C@@H](Cc1ccccc1)C(=O)N[C@@H](CCCCN)C(=O)N[C@@H](CCCNC(=N)N)C(=O)N[C@H](C(=O)N[C@H](C(=O)N[C@@H](CCC(N)=O)C(=O)N[C@@H](CCCNC(=N)N)C(=O)N[C@H](C(=O)N[C@@H](CCCCN)C(=O)N[C@@H](CC(=O)O)C(=O)N[C@@H](Cc1ccccc1)C(=O)N[C@@H](CC(C)C)C(=O)N[C@@H](CCCNC(=N)N)C(=O)N[C@@H](CC(N)=O)C(=O)N[C@@H](CC(C)C)C(=O)N[C@H](C(=O)N1CCC[C@H]1C(=O)N[C@@H](CCCNC(=N)N)C(=O)N[C@H](C(=O)N[C@@H](CCC(=O)O)C(=O)N[C@@H](CO)C(=O)O)[C@@H](C)O)C(C)C)[C@@H](C)CC)C(C)C)[C@@H](C)CC [LL-37] | – | – | – | – | – | – | – | – |
| 1.5 µg/mL | 1.5 µg/mL | 2 µg/mL | 2 µg/mL | 1 µg/mL | 2 µg/mL | 1 µg/mL | – | CC(=O)NC[C@H]1CN(c2ccc(N3CCOCC3)c(F)c2)C(=O)O1 [LZD, linezolid] | 2 µg/mL | 2 µg/mL | – | – | – | – | – | – |
| 0.012 µg/mL | 0.008 µg/mL | 0.012 µg/mL | 0.012 µg/mL | 0.016 µg/mL | 0.008 µg/mL | 0.016 µg/mL | – | CO[C@H]1/C=C/O[C@@]2(C)Oc3c(C)c(O)c4c(O)c(c(/C=N/N5CCN(C)CC5)c(O)c4c3C2=O)NC(=O)/C(C)=C\C=C\[C@H](C)[C@H](O)[C@@H](C)[C@@H](O)[C@@H](C)[C@H](OC(C)=O)[C@@H]1C [RIF, rifampicin] | 0.012 µg/mL | 0.012 µg/mL | – | – | – | – | – | – |
| – | – | – | – | – | – | – | – | AFTCHCRRSCYSTEYSYGTCTVMGINHRFCCL (bicyclic or more) [HNP6] | – | – | – | – | – | significantly reduced survival | – | – |
| – | – | – | – | – | – | – | – | DHYNCVSSGGQCLYSACPIFTKIQGTCYRGKAKCCK (also: bicyclic or more (positions not given here)) [hBD1] | – | – | – | – | – | – | increased resistance | – |
| – | – | – | – | – | – | – | – | GIGDPVTCLKSGAICHPVFCPRRYKQIGTCGLPGTKCCKKP (also: bicyclic or more (positions not given here)) [hBD2] | – | – | – | – | – | – | increased resistance | – |
| – | – | – | – | – | – | – | – | GIINTLQKYYCRVRGGRCAVLSCLPKEEQIGKCSTRGRKCCRRKK (also: bicyclic or more (positions not given here)) [hBD3] | – | – | – | – | – | – | – | increased resistance |
| – | – | – | – | – | – | – | – | polymyxin B [PMB] | – | – | three of seven | – | – | – | – | – |
| – | – | – | – | – | – | – | – | teicoplanin [TEC] | – | – | – | – | diminished susceptibility | – | – | – |

| Compound | MIC [1] | MIC [2] | MIC [3] | MIC [4] | MIC [5] | MIC [6] | MIC [8] | solubility limit (Solubility limit in MIEM) | MIC (S. aureus DA28823 (WT)) | MIC [7] | number of AMP-resistant mutants with reduced/diminished susceptibility [9] | increase in MIC ([3]; strain DA30557 (passaged with WGH), relative to WT, Etest) | susceptibility of all seven AMP-resistant mutants relative to WT (in words) [9] | bacterial survival after defensin exposure, relative to WT (in words) (S. aureus DA36424) | resistance to human β-defensin, relative to WT (in words) (S. aureus DA29677; 10 μM peptide) | resistance to human β-defensin, relative to WT (in words) (S. aureus DA29677; 1 μM peptide) |
| --- | --- | --- | --- | --- | --- | --- | --- | --- | --- | --- | --- | --- | --- | --- | --- | --- |
| CC[C@H]1OC(=O)[C@H](C)[C@@H](O[C@H]2C[C@@](C)(OC)[C@@H](O)[C@H](C)O2)[C@H](C)[C@@H](O[C@@H]2O[C@H](C)C[C@H](N(C)C)[C@H]2O)[C@](C)(O)C[C@@H](C)C(=O)[C@H](C)[C@@H](O)[C@]1(C)O [ERY, erythromycin] | 0.19 µg/mL | 0.19 µg/mL | 0.125 µg/mL | 0.25 µg/mL | 0.125 µg/mL | 0.38 µg/mL | 0.38 µg/mL | – | 0.19 µg/mL | 0.19 µg/mL | two of seven | – | – | – | – | – |
| CNC(C)C1CCC(N)C(OC2C(N)CC(N)C(OC3OCC(C)(O)C(NC)C3O)C2O)O1 (centres unmarked) [GEN, gentamicin] | 0.094 µg/mL | 0.094 µg/mL | 1 µg/mL | 0.19 µg/mL | 0.38 µg/mL | 0.5 µg/mL | 0.25 µg/mL | – | 0.125 µg/mL | 0.125 µg/mL | Four of seven | 8 fold | – | – | – | – |
| CN(C)[C@@H]1C(O)=C(C(N)=O)C(=O)[C@@]2(O)C(O)=C3C(=O)c4c(O)cccc4[C@@](C)(O)[C@H]3C[C@@H]12 [TET, tetracycline] | 0.25 µg/mL | 0.19 µg/mL | 0.25 µg/mL | 0.25 µg/mL | 0.19 µg/mL | 0.19 µg/mL | 0.125 µg/mL | – | 0.094 µg/mL | 0.094 µg/mL | six of seven | – | – | – | – | – |
| CN(C)c1cc(NC(=O)CNC(C)(C)C)c(O)c2c1C[C@H]1C[C@H]3[C@H](N(C)C)C(O)=C(C(N)=O)C(=O)[C@@]3(O)C(O)=C1C2=O [TGC, tigecycline] | 0.19 µg/mL | 0.094 µg/mL | 0.094 µg/mL | 0.19 µg/mL | 0.094 µg/mL | 0.125 µg/mL | 0.125 µg/mL | – | 0.094 µg/mL | 0.094 µg/mL | two of seven | – | – | – | – | – |
| CN[C@H](CC(C)C)C(=O)N[C@H]1C(=O)N[C@@H](CC(N)=O)C(=O)N[C@H]2C(=O)N[C@H]3C(=O)N[C@H](C(=O)N[C@H](C(=O)O)c4cc(O)cc(O)c4-c4cc3ccc4O)[C@H](O)c3ccc(c(Cl)c3)Oc3cc2cc(c3O[C@@H]2O[C@H](CO)[C@@H](O)[C@H](O)[C@H]2O[C@H]2C[C@](C)(N)[C@H](O)[C@H](C)O2)Oc2ccc(cc2Cl)[C@H]1O [VAN, vancomycin] | 2 µg/mL | 2 µg/mL | 2 µg/mL | 2 µg/mL | 1.5 µg/mL | 2 µg/mL | 2 µg/mL | – | 1.5 µg/mL | 1.5 µg/mL | – | – | little to no change in susceptibility | – | – | – |
